Data taken from ChEMBL document CHEMBL4316609, “Chemical synthesis and functional characterization of a new class of ceramide analogues as anti-cancer agents” (Bioorg Med Chem, 2019).
The source made the active and inactive calls. No cut-off for these calls is given here.

How the values were obtained:
[1] = system: SW-620; experiment: Induction of apoptosis in human SW620 cells assessed as Bcl-xl protein level at 15 uM measured after 48 hrs by Western blot analysis relative to beta-actin (reference value: 1); assay type: functional
[2] = system: SW-620; experiment: Induction of apoptosis in human SW620 cells assessed as Bcl-xl protein level at 10 uM measured after 48 hrs by Western blot analysis relative to beta-actin (reference value: 1); assay type: functional
[3] = system: HepG2; experiment: Cytotoxicity against human HepG2 cells measured after 48 hrs by MTT assay; assay type: functional, cell-based; settings: HepG2, 48 h
Procedure, shortened: (§1)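 Seeded at 7x10^3 cells/well and allowed 24 h to attach. Compounds added at final 0 to 200 μM and incubated 48 h. Viability read by MTT. IC50 taken as the concentration giving 50% growth inhibition; mean ± SD, N = 4.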

[4] = system: A-431; experiment: Cytotoxicity against human A431 cells measured after 48 hrs by MTT assay; assay type: functional, cell-based; settings: A-431, 48 h; procedure, shortened: as §1
[5] = Cytotoxicity against human SA cells measured after 48 hrs by MTT assay; assay type: functional, cell-based; settings: +SA cell; procedure, shortened: as §1
[6] = system: MCF7; experiment: Cytotoxicity against human MCF7 cells measured after 48 hrs by MTT assay; assay type: functional, cell-based; settings: MCF7, 48 h; procedure, shortened: as §1
[7] = system: SiHa; experiment: Cytotoxicity against human SiHa cells measured after 48 hrs by MTT assay; assay type: functional, cell-based; procedure, shortened: as §1
[8] = system: SW-620; experiment: Cytotoxicity against human SW620 cells measured after 48 hrs by MTT assay; assay type: functional, cell-based; settings: SW-620, 48 h; procedure, shortened: as §1
[9] = system: SW-620; experiment: Induction of apoptosis in human SW620 cells assessed as morphological changes by measuring appearance of shining cells at cytotoxic IC50 measured after 8 to 24 hrs by Hoechst 33342 staining based fluorescence microscopic analysis; assay type: functional, cell-based
[10] = system: SW-620; experiment: Induction of apoptosis in human SW620 cells assessed as XIAP protein level at 10 uM measured after 48 hrs by Western blot analysis relative to beta-actin (reference value: 1); assay type: functional
[11] = system: SW-620; experiment: Induction of apoptosis in human SW620 cells assessed as XIAP protein level at 15 uM measured after 48 hrs by Western blot analysis relative to beta-actin (reference value: 1); assay type: functional
[12] = system: SW-620; experiment: Induction of apoptosis in human SW620 cells assessed as XIAP protein level at 20 uM measured after 48 hrs by Western blot analysis relative to beta-actin (reference value: 1); assay type: functional
[13] = system: SW-620; experiment: Antitumor activity against human SW620 cells xenografted in athymic mouse assessed as suppression of tumor growth at 100 mg/kg administered as injection every other day for 15 days measured during compound dosing; assay type: functional, organism-based
Procedure, shortened: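 SW620 colon carcinoma cells (3x10^6 per mouse) implanted subcutaneously in athymic mice. Randomised at 60-80 mm³ tumour size, n=6 per group. Dosed 100 mg/kg on alternate days for 15 days. Vehicle control received 200 μL 1% polyoxyethylated castor oil. Tumour measured in three diameters with a caliper to give volume.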

[14] = system: SW-620; experiment: Induction of apoptosis in human SW620 cells assessed as Bcl-xl protein level at 20 uM measured after 48 hrs by Western blot analysis relative to beta-actin (reference value: 1); assay type: functional
[15] = system: SW-620; experiment: Toxicity in athymic mouse xenografted with human SW620 cells assessed as serum creatine kinase level at 100 mg/kg administered as injection every other day for 15 days measured post last dose by ELISA (reference value: 1.94 +/- 1.04 U/L); settings: in vivo, 360 h

| SMILES | fold change (FC) [1] | fold change (FC) [2] | IC50 [3] [µM] | IC50 [4] [µM] | IC50 [5] [µM] | IC50 [6] [µM] | IC50 [7] [µM] | IC50 [8] [µM] | Activity [9] | fold change (FC) [10] | fold change (FC) [11] | fold change (FC) [12] | Activity [13] | fold change (FC) [14] | Activity [15] [U/L] |
| --- | --- | --- | --- | --- | --- | --- | --- | --- | --- | --- | --- | --- | --- | --- | --- |
| CCCCCCCCCCCCCCNC(=O)[C@@H](NS(=O)(=O)c1ccc(C)cc1)[C@@H](C)O | 0.73 | 0.88 | 10.9 | 12 | 10.9 | 12.9 | 19.2 | 15.2 | Active | 1.06 | 1 | 0.94 | Active | 0.67 | 2.32 |
| CCCCCCCCCCCCCCNC(=O)[C@@H](NS(=O)(=O)c1ccc2ccccc2c1)[C@@H](C)O | 1.08 | 1.05 | 11.4 | 19.6 | 10.2 | 12.2 | 11.1 | 9.36 | Active | 1.21 | 1.14 | 0.93 | Active | 0.55 | 2.63 |
| CCCCCCCCCCCCCCNC(=O)[C@@H](N)[C@@H](C)O | 0.68 | 0.82 |  | 14.6 | 11 | 10.7 | 11 | 18.7 |  | 1.22 | 1.29 | 0.15 | Active | 0.34 | 2.98 |
| CCCCCCCCCCCCCCNC(=O)[C@@H](NC(=O)Cc1c[nH]c2ccccc12)[C@@H](C)O | 1.46 | 1.32 | 21.1 | 15.5 | 11.5 | 6.81 | 4.8 | 22 | Active | 1.03 | 0.86 | 0.06 | Active | 0.47 | 2.44 |
